Reference: ChEMBL document CHEMBL3259528, “Exploring 5-nitrofuran derivatives against nosocomial pathogens: synthesis, antimicrobial activity and chemometric analysis” (2014)
≈ marks a conversion by molar mass, not a printed value. Calls of active or inactive are those of the source. The calls are words filed in the database; no cut-off is given here.

Experiments:
[1] = test system: Staphylococcus aureus; test: Antimicrobial activity against Staphylococcus aureus ATCC 29213 after 24 to 48 hrs by two-fold broth microdilution method; assay type: functional
[2] = test system: Klebsiella pneumoniae; test: Antimicrobial activity against Klebsiella pneumoniae ATCC 700603 at 128 uM after 24 to 48 hrs by two-fold broth microdilution method; assay type: functional, organism-based
Procedure, shortened: (§1)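 Antibacterial microdilution in CAMH, inoculum 0.5 McFarland diluted in saline/CAMH, 35 °C for 18 h, with further reads at 24 and 48 h. Activity is scored at the maximum tested concentration, 128 µM. Triplicate.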

[3] = test system: Enterococcus faecalis; test: Antimicrobial activity against Enterococcus faecalis ATCC 29212 at 128 uM after 24 to 48 hrs by two-fold broth microdilution method; assay type: functional, organism-based; procedure, shortened: as §1
[4] = test system: Enterobacter cloacae; test: Antimicrobial activity against Enterobacter cloacae ATCC 23355 at 128 uM after 24 to 48 hrs by two-fold broth microdilution method; assay type: functional, organism-based; procedure, shortened: as §1
[5] = test system: Escherichia coli; test: Antimicrobial activity against Escherichia coli ATCC 25922 at 128 uM after 24 to 48 hrs by two-fold broth microdilution method; assay type: functional, organism-based; procedure, shortened: as §1
[6] = test system: Serratia marcescens; test: Antimicrobial activity against Serratia marcescens ATCC 14576 at 128 uM after 24 to 48 hrs by two-fold broth microdilution method; assay type: functional, organism-based; procedure, shortened: as §1
[7] = test system: Candida albicans; test: Antimicrobial activity against Candida albicans ATCC 537Y at 64 uM after 48 hrs by two-fold broth microdilution method; assay type: functional, organism-based
Procedure, shortened: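 Single top concentration of the antifungal microdilution: RPMI 1640, inoculum 0.5 McFarland diluted in saline/RPMI, 35 °C for 48 h. Activity is judged at the highest tested level, 64 µM. Run in triplicate.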

[8] = test system: Staphylococcus aureus; test: Antimicrobial activity against Staphylococcus aureus ATCC 29213 after 18 hrs by modified broth microdilution method; assay type: functional
Procedure, shortened: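 PGI90, the concentration giving 90% growth inhibition, fitted with an exponential growth curve from at least seven concentrations of the MIC assay. Inhibition % = [(Ac − Ap)/Ac] × 100 from A620 of drug-free control versus drug-treated culture. Checked by a modified broth microdilution (Phase 2).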

[9] = test system: Enterococcus faecalis; test: Antimicrobial activity against Enterococcus faecalis ATCC 29212 after 24 to 48 hrs by two-fold broth microdilution method; assay type: functional
[10] = test system: Enterobacter cloacae; test: Antimicrobial activity against Enterobacter cloacae ATCC 23355 after 24 to 48 hrs by two-fold broth microdilution method; assay type: functional
[11] = test system: Escherichia coli; test: Antimicrobial activity against Escherichia coli ATCC 25922 after 24 to 48 hrs by two-fold broth microdilution method; assay type: functional
[12] = test system: Staphylococcus aureus; test: Antimicrobial activity against multidrug-resistant Staphylococcus aureus VISA3 […] by two-fold broth microdilution method; assay type: functional
[13] = test system: Serratia marcescens; test: Antimicrobial activity against Serratia marcescens ATCC 14576 after 24 to 48 hrs by two-fold broth microdilution method; assay type: functional
[14] = test system: Candida albicans; test: Antimicrobial activity against Candida albicans ATCC 537Y after 48 hrs by two-fold broth microdilution method; assay type: functional
Procedure, shortened: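 Two-fold serial dilutions in RPMI 1640 per CLSI M27-A2. Stocks in DMSO/RPMI 1:20 v/v. Test range 1.0–64 µM. Inoculum set to 0.5 McFarland, then diluted in saline and RPMI 1640. Plates held at 35 °C for 48 h. MIC is the lowest concentration giving prominent growth reduction. Run in triplicate.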

MIC [1] | MIC [9] | MIC [11] | MIC90 [11] | MIC [13] | MIC90 [13] | MIC [14] | MIC90 [14] | Compound | MIC90 [1] | Activity [2] | Activity [3] | Activity [4] | Activity [5] | Activity [6] | Activity [7] | log(1/MIC>90) [8] | MIC90 [9] | MIC [10] | MIC90 [10] | MIC [12]
4 µM (≈ 1.35 µg/mL) |  |  |  |  |  |  |  | NS(=O)(=O)c1ccc(C(=O)N/N=C/c2ccc([N+](=O)[O-])o2)cc1 | 8.34 µM (≈ 2.82 µg/mL) | inactive | inactive | inactive | inactive | inactive | inactive | 5.08 |  |  |  | 
2 µM (≈ 0.663 µg/mL) | 16 µM (≈ 5.3 µg/mL) |  |  |  |  |  |  | CCCCOc1ccc(C(=O)N/N=C/c2ccc([N+](=O)[O-])o2)cc1 | 4.14 µM (≈ 1.37 µg/mL) | inactive |  | inactive | inactive | inactive | inactive | 5.38 | 24.1 µM (≈ 7.97 µg/mL) |  |  | 
16 µM (≈ 3.81 µg/mL) | 16 µM (≈ 3.81 µg/mL) |  |  |  |  |  |  | O=C1CN(/N=C/c2ccc([N+](=O)[O-])o2)C(=O)N1 [NITROFURANTOIN] |  | inactive |  |  |  | inactive |  |  |  | 8 µM (≈ 1.91 µg/mL) |  | 
2 µM (≈ 0.554 µg/mL) | 64 µM (≈ 17.7 µg/mL) | 32 µM (≈ 8.87 µg/mL) | 44.1 µM (≈ 12.2 µg/mL) | 64 µM (≈ 17.7 µg/mL) | 104 µM (≈ 28.9 µg/mL) | 32 µM (≈ 8.87 µg/mL) | 57 µM (≈ 15.8 µg/mL) | O=C(N/N=C/c1ccc([N+](=O)[O-])o1)c1ccc(F)cc1 | 6.64 µM (≈ 1.84 µg/mL) | inactive |  | inactive |  |  |  | 5.18 | 71.2 µM (≈ 19.7 µg/mL) |  |  | 
4 µM (≈ 1.14 µg/mL) | 32 µM (≈ 9.1 µg/mL) | 64 µM (≈ 18.2 µg/mL) | 97.3 µM (≈ 27.7 µg/mL) | 64 µM (≈ 18.2 µg/mL) | 111 µM (≈ 31.5 µg/mL) |  |  | N#Cc1ccc(C(=O)N/N=C/c2ccc([N+](=O)[O-])o2)cc1 | 5.35 µM (≈ 1.52 µg/mL) | inactive |  | inactive |  |  | inactive | 5.27 | 40.4 µM (≈ 11.5 µg/mL) |  |  | 

The remaining lines, values behind:

Compound | MIC [1] | MIC [9] | MIC [11] | MIC90 [11] | MIC [13] | MIC90 [13] | MIC [14] | MIC90 [14] | MIC90 [1] | Activity [2] | Activity [3] | Activity [4] | Activity [5] | Activity [6] | Activity [7] | log(1/MIC>90) [8] | MIC90 [9] | MIC [10] | MIC90 [10] | MIC [12]
O=C(N/N=C/c1ccc([N+](=O)[O-])o1)c1ccc(O)cc1 [NIFUROXAZIDE] | 4 µM (≈ 1.1 µg/mL) | 8 µM (≈ 2.2 µg/mL) | 32 µM (≈ 8.81 µg/mL) | 42 µM (≈ 11.6 µg/mL) |  |  |  |  | 8.87 µM (≈ 2.44 µg/mL) | inactive |  |  |  | inactive | inactive | 5.05 | 10.6 µM (≈ 2.93 µg/mL) | 32 µM (≈ 8.81 µg/mL) | 31.2 µM (≈ 8.59 µg/mL) | 8 µM (≈ 2.2 µg/mL)
CCOc1ccc(C2=NN(C(C)=O)C(c3ccc([N+](=O)[O-])o3)O2)cc1 (stereo unspecified) | 8 µM (≈ 2.76 µg/mL) |  | 64 µM (≈ 22.1 µg/mL) | 78.6 µM (≈ 27.1 µg/mL) | 64 µM (≈ 22.1 µg/mL) | 85.7 µM (≈ 29.6 µg/mL) | 8 µM (≈ 2.76 µg/mL) | 8.39 µM (≈ 2.9 µg/mL) | 8.14 µM (≈ 2.81 µg/mL) | inactive |  | inactive |  |  |  | 5.09 |  |  |  | 
CC(=O)N1N=C(c2ccc(Cl)c(Cl)c2)OC1c1ccc([N+](=O)[O-])o1 (stereo unspecified) | 4 µM (≈ 1.48 µg/mL) |  |  |  |  |  |  |  | 4.63 µM (≈ 1.71 µg/mL) | inactive |  | inactive | inactive | inactive | inactive | 5.33 |  |  |  | 4 µM (≈ 1.48 µg/mL)
CC(=O)N1N=C(c2ccc(C(F)(F)F)cc2)OC1c1ccc([N+](=O)[O-])o1 (stereo unspecified) | 4 µM (≈ 1.48 µg/mL) |  |  |  |  |  |  |  | 5.6 µM (≈ 2.07 µg/mL) | inactive |  | inactive | inactive | inactive | inactive | 5.25 |  |  |  | 4 µM (≈ 1.48 µg/mL)
CC(=O)N1N=C(c2ccc(C#N)cc2)OC1c1ccc([N+](=O)[O-])o1 (stereo unspecified) | 2 µM (≈ 0.653 µg/mL) | 64 µM (≈ 20.9 µg/mL) | 32 µM (≈ 10.4 µg/mL) | 43.1 µM (≈ 14.1 µg/mL) | 64 µM (≈ 20.9 µg/mL) | 96.3 µM (≈ 31.4 µg/mL) | 32 µM (≈ 10.4 µg/mL) | 47.6 µM (≈ 15.5 µg/mL) | 3.89 µM (≈ 1.27 µg/mL) | inactive |  | inactive |  |  |  | 5.41 | 75.2 µM (≈ 24.5 µg/mL) |  |  | 4 µM (≈ 1.31 µg/mL)
CCCCc1ccc(C(=O)N/N=C/c2ccc([N+](=O)[O-])o2)cc1 | 2 µM (≈ 0.631 µg/mL) | 32 µM (≈ 10.1 µg/mL) |  |  |  |  |  |  | 1.8 µM (≈ 0.568 µg/mL) | inactive |  | inactive | inactive | inactive | inactive | 5.74 | 55.9 µM (≈ 17.6 µg/mL) |  |  | 2 µM (≈ 0.631 µg/mL)
